Experimental data collected from several papers.
Compare with care: the assays were run in different laboratories.
Target: G protein-coupled receptor kinase 4 (GRK4, Homo sapiens, UniProt P32298)

O=C(c1ccc(Nc2ncc(Cl)c(-c3cc4ccccc4s3)n2)cc1)N1CCC(N2CCCC2)CC1 — remaining binding (binding; competition with immobilised ligand; 1 µM): 3.5%
CN(C)c1nccc(-c2cnn3ncccc23)n1 — remaining binding (binding; 1 µM): 100%
N#CC1(c2ccccn2)CCN(Cc2cc(C(=O)N3CCCC3)c(=O)n3ccccc23)CC1 — remaining binding (cell-free assay; competition with immobilised ligand; 1 µM): 86%
FC(F)(F)Oc1cccc(-c2cnc3ccc(-c4ccncc4)nn23)c1 — remaining binding (cell-free assay; competition with immobilised ligand; 5 µM): 43%
C[C@@H](c1ccc(-n2cnc3c(N)ncnc32)cc1)N1CCc2nn(C)c(Cc3ccccc3)c2C1=O — remaining binding (binding; competition with immobilised ligand; 0.1 µM): 59%
N[C@H]1CCN(c2nccc(-c3cnn4ncccc34)n2)C1 — remaining binding (binding; 1 µM): 75%
O=C(NCCCC1CCCCC1)c1ccc(CNC(=O)c2cnn(-c3ccccc3)c2C(F)(F)F)cc1 — remaining binding (cell-free assay; competition with immobilised ligand; 0.1 µM): 100%
CN(C)c1ncc(F)c(-c2cnn3ncccc23)n1 — remaining binding (binding; 1 µM): 100%
O=C(NCCCN1CCOCC1)c1ccc(Nc2ncc(Cl)c(-c3ccc(Cl)s3)n2)cc1 — remaining binding (binding; competition with immobilised ligand; 1 µM): 2.7%
Cc1cnn2ncc(-c3ccnc(N(C)C)n3)c2c1 — remaining binding (binding; 1 µM): 55%
O=C(Nc1c[nH]nc1C(=O)NC1CCNCC1)c1cc(F)cc(F)c1 — remaining binding (binding; competition with immobilised ligand; 1 µM): 100%
CCCCN(CCCC)C(=O)CN1C[C@H](c2cc(OC)c3c(c2)OCO3)[C@@H](C(=O)O)[C@@H]1CC(C)(C)CCC — remaining binding (cell-free assay; competition with immobilised ligand; 1 µM): 100%
CN(CCCC(F)(F)F)c1nccc(-c2cnn3ncccc23)n1 — remaining binding (binding; 1 µM): 100%
Nc1cnc(N2CCc3cc(S(=O)(=O)Nc4c(F)cc(Cl)cc4F)cc(N4CCCC4=O)c32)nc1 — remaining binding (cell-free assay; competition with immobilised ligand; 1 µM): 100%
C[C@H]1CCN(c2nccc(-c3cnn4ncccc34)n2)C1 — remaining binding (binding; 1 µM): 54%
O=C(Nc1cccnn1)N1CC(C/C=C/c2cncc(Oc3ccc(C(F)(F)F)cn3)n2)C1 — remaining binding (cell-free assay; competition with immobilised ligand; 1 µM): 100%
Nc1ncc2c(n1)-c1c([nH]c3ccc(C#CC4CC4)cc13)CCCC2 — remaining binding (binding; competition with immobilised ligand; 1 µM): 91%
COc1ncc2cc3ccccc3nc2c1C#N — remaining binding (cell-free assay; competition with immobilised ligand; 5 µM): 99%
O=C(c1ccc(Nc2ncc(Cl)c(-c3ccc(Cl)s3)n2)cc1)N1CCC(N2CCCC2)CC1 — remaining binding (binding; competition with immobilised ligand; 1 µM): 1.1%
COc1cccc(CNC(=O)c2nc3scc(COCc4ccc(C(=O)O)cc4)c3c(=O)[nH]2)c1 — remaining binding (cell-free assay; competition with immobilised ligand; 1 µM): 72.1%
COc1cnc(Nc2cccc(S(N)(=O)=O)c2)nc1N1CCN(c2ccccc2)CC1 — remaining binding (binding; competition with immobilised ligand; 1 µM): 100%
